The source of these data is ChEMBL document CHEMBL3232848, “Design and synthesis of high affinity inhibitors of Plasmodium falciparum and Plasmodium vivax N-myristoyltransferases directed by ligand efficiency dependent lipophilicity (LELP)” (J Med Chem, 2014).

Data set [1] can be described thus: Selectivity ratio of LD50 for human HepG2 cells to EC50 for blood-stage Plasmodium falciparum 3D7. The data set is classed as ADME, cell-based. The conditions noted are these: read-out: Ratio LD50/EC50.
The test system of data set [2] is Plasmodium falciparum. Description: Ratio of EC50 for blood-stage Plasmodium falciparum Dd2 to EC50 for blood-stage Plasmodium falciparum NF54. The data set is classed as functional.
Data set [3] has as its system Plasmodium falciparum. Description: Antimicrobial activity against blood-stage Plasmodium falciparum Dd2 assessed as inhibition of [3H]hypoxanthine incorporation after 48 hrs by liquid scintillation counting. It counts as functional. The method, boiled down:
(§1)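 Modified Desjardins method. Drug was serially diluted 2-fold, and infected blood was added at 0.3% parasitemia and 2.5% hematocrit. Uninfected blood and drug-free wells served as controls. Plates were held at 37 °C under 93% N2, 4% CO2, 3% O2. After 48 h, [3H]hypoxanthine (0.5 μCi/well) was added for a further 24 h, then cells were harvested and scintillation counted. Counts were taken as % of untreated controls, with IC50 by logit regression.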

Data set [4] concerns the target T1, Glycylpeptide N-tetradecanoyltransferase (Plasmodium falciparum (isolate 3D7), UniProt Q8ILW6).
T1 sequence (Q8ILW6 whole entry): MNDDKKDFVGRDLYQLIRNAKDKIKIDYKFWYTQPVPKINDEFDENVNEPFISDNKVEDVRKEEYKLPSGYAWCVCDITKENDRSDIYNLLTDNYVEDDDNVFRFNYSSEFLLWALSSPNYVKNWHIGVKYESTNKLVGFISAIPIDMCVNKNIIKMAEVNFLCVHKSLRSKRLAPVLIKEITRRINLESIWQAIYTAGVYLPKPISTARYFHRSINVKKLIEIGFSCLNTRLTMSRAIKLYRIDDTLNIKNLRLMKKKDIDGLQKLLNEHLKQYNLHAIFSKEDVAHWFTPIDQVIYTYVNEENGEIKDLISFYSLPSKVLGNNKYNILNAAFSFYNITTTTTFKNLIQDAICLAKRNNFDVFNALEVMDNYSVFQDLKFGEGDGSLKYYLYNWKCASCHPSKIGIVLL
Description: Inhibition of Plasmodium falciparum N-myristoyltransferase by CPM fluorescence assay. The method, boiled down:
(§2)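 IC50 values (mean of two or more determinations) were converted to Ki by Cheng–Prusoff using substrate concentration and Km. For PfNMT, Km was 3.64 μM and substrate was 4.00 μM. The human enzyme values refer to HsNMT1.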

Data set [5] in a line: Aqueous solubility of the compound. It counts as physicochemical.
Data set [6] is described as follows: Cytotoxicity against human HepG2 cells after 72 hrs by MTS assay. The data set is classed as cell-based. The following applies: read-out: LD50. Summed up:
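HepG2 cells grown in DMEM with 10% FBS and penicillin/streptomycin, 37 °C, 5% CO2, seeded at 5000 cells/well. Seven-point dilution series in medium from a 50 mM DMSO stock; DMSO/medium and puromycin control wells. Incubated 72 h, then MTS/PMS added for 4 h and read at 490 nm. LD50 by nonlinear regression, mean of six determinations.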
For orientation: Tetrazolium assays rely on reduction of a dye to a coloured formazan, in cell work by metabolically active cells.

Data set [7] in a line: Selectivity ratio of LD50 for human HepG2 cells to EC50 for blood-stage Plasmodium falciparum NF54. It counts as ADME, cell-based. The following applies: read-out: Ratio LD50/EC50.
A short description of data set [8]: Selectivity ratio of Ki for human N-myristoyltransferase to Ki for Plasmodium falciparum N-myristoyltransferase.
The test system of data set [9] is Plasmodium falciparum. Description: Antimicrobial activity against blood-stage Plasmodium falciparum NF54 assessed as inhibition of [3H]hypoxanthine incorporation after 48 hrs by liquid scintillation counting. The data set is classed as functional, organism-based. Summed up: as §1
The test system of data set [10] is Plasmodium berghei. Description: Antimicrobial activity against Plasmodium berghei sporozoites infected in 12 hrs compound pretreated human HepG2 cells assessed as reduction in viability of exoerythrocytic forms measured after 48 hrs of incubation by luciferase bioluminescence assay. The data set is classed as functional, organism-based. The method, boiled down: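 HepG2-A16-CD81EGFP cells expressing GFP-CD81 were grown in DMEM with 10% FCS, glutamine and penicillin/streptomycin at 37 °C, 5% CO2. They were seeded at 3000 cells/well 24 h before infection. Cells were pretreated 12 h with a 12-point dilution series, then infected with luciferase-expressing P. berghei sporozoites (1000/well). Exoerythrocytic form viability was read by bioluminescence after 48 h. EC50 came from a four-parameter variable-slope fit, mean of two determinations.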

Data set [11] in a line: Inhibition of human N-myristoyltransferase using H-Gly-Ser-Asn-Lys-Ser-Lys-Pro-Lys-NH2 as substrate by CPM fluorescence assay. Summed up: as §2
Data set [12] has as its system Plasmodium falciparum. Nature of the data set: Antimicrobial activity against late stage trophozoite form of Plasmodium falciparum 3D7 infected in RBCs after 48 hrs by SYBR green viability assay. The data set is classed as functional, organism-based. The conditions noted are these: 3D7, 96 h, in the assay text read “after 96 hrs” for “after 48 hrs”. The method, boiled down: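 Synchronous 3D7 late trophozoites (33–36 h) were used at 0.1–0.2% parasitemia and 2% hematocrit in washed, buffy-coat-free RBCs, in RPMI 1640 with Albumax, gentamycin and L-glutamine. Seven dilutions from 10.0 to 0.014 μM were run in duplicate at 37 °C under 5% CO2, 5% O2, 90% N2. Drug was replaced at 48 h and incubation continued to 96 h. Read-out was SYBR Green I in saponin/Triton lysis buffer, then fluorescence converted to % growth.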

Data set [13] in a line: Selectivity ratio of Ki for human N-myristoyltransferase to Ki for Plasmodium vivax N-myristoyltransferase.
Data set [14] is described as follows: Selectivity ratio of LD50 for human HepG2 cells to EC50 for blood-stage Plasmodium falciparum Dd2. The data set is classed as ADME, cell-based. The conditions noted are these: read-out: Ratio LD50/EC50.
Data set [15] is described as follows: Inhibition of Plasmodium vivax N-myristoyltransferase by CPM fluorescence assay. Summed up: as §2
In data set [16] the test system is Plasmodium falciparum. Description: Antimicrobial activity against blood-stage Plasmodium falciparum 3D7 assessed as inhibition of [3H]hypoxanthine incorporation after 48 hrs by liquid scintillation counting. It counts as functional, organism-based.
Data set [17] is described as follows: Selectivity ratio of LD50 for human HepG2 cells to EC50 for blood-stage Plasmodium falciparum K1. The data set is classed as ADME, cell-based. The conditions noted are these: read-out: Ratio LD50/EC50.
The test system of data set [18] is Plasmodium falciparum. Nature of the data set: Antimicrobial activity against blood-stage Plasmodium falciparum K1 assessed as inhibition of [3H]hypoxanthine incorporation after 48 hrs by liquid scintillation counting. The data set is classed as functional, organism-based. The method, boiled down: as §1

Some results are limits rather than exact numbers.

Turning to `Cc1nn(C)c(C)c1Cc1nnc(-c2sc3ccccc3c2OC2CCNCC2)o1`, the selectivity ratio in data set [1] was ≤ 40; in data set [7], ≤ 40; in data set [14], 14; in [17], ≤ 40. The “Ratio EC50” value in data set [2] is <4. Further, the EC50 (in general, the concentration giving half of the maximal effect) came out at 0.916 µM in [3]; 0.232 µM in [9]; 0.372 µM in data set [10]; 0.302 µM in [12]; 0.302 µM in data set [16]; 0.339 µM in data set [18]. The IC50 (as a rule, the midpoint of a concentration-inhibition curve) in data set [4] amounted to 0.017 µM. For the same molecule, the inhibition constant Ki (commonly a dissociation constant, usually derived from enzyme kinetics or from competition with a known ligand) was 0.008 µM in data set [4], 0.06 µM in data set [11] and 0.002 µM in [15]. Also, the solubility (in general, the concentration that dissolves in the medium under given conditions) in data set [5] is > 8 mM. For the same molecule, in [6], the CC50 at 72 h turned out to be 12.3 µM. For the same molecule, the Ratio Ki in data set [8] came out at 8; in [13] it was 30.

Turning to `CCN(CC)CCCC(C)Nc1ccnc2cc(Cl)ccc12` (stereo unspecified) [CHLOROQUINE], the EC50 was 0.328 µM in data set [3]; 0.013 µM in data set [9]; > 10 µM in data set [10]; 0.006 µM in data set [16]; 0.255 µM in data set [18].

On to `O=C1C(O)=C([C@H]2CC[C@H](c3ccc(Cl)cc3)CC2)C(=O)c2ccccc21` [ATOVAQUONE], for which the CC50 at 72 h in [6] is > 10 µM. In addition, in [10], the EC50 was 0.0005 µM.
